Experimental data taken from ChEMBL document CHEMBL1144491, “Synthesis and characterization of styrylchromone derivatives as beta-amyloid imaging agents” (Bioorg Med Chem, 2007).

Legend:
[1] = Partition coefficient, log P at pH 7.4; type: physicochemical; conditions: octanol/water
Outline: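 HPLC-purified radioiodinated tracer partitioned between 3 mL 1-octanol and 3 mL 0.1 M phosphate buffer pH 7.4. Vortexed 3 min at room temperature, then centrifuged 5 min. 0.5 mL samples from each layer well-counted. Ratio taken of octanol to buffer cpm/0.5 mL. Octanol layer re-partitioned until values were consistent. Done in triplicate and repeated three times.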

[2] = test system: Blood; test: Biodistribution in ddY mouse blood assessed as radioactivity at 0.5 uCi, iv after 2 mins; type: ADME, organism-based; conditions: in vivo
Outline: (§1)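 Normal mice given no-carrier-added 125I-labelled tracer (HPLC-purified) by intravenous injection, then sampled at 2, 10, 30 and 60 min. Radioactivity expressed as % injected dose per gram of tissue, and per whole organ for stomach. Values are mean (SD) of 3–5 animals per time point.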

[3] = test system: Blood; test: Biodistribution in ddY mouse blood assessed as radioactivity at 0.5 uCi, iv after 10 mins; type: ADME, organism-based; conditions: in vivo; outline: as §1
[4] = test system: Blood; test: Biodistribution in ddY mouse blood assessed as radioactivity at 0.5 uCi, iv after30 mins; type: ADME, organism-based; conditions: in vivo, 0.5 h; outline: as §1
[5] = test system: Blood; test: Biodistribution in ddY mouse blood assessed as radioactivity at 0.5 uCi, iv after 60 mins; type: ADME, organism-based; conditions: in vivo, 1 h; outline: as §1
[6] = test system: Liver; test: Biodistribution in ddY mouse liver assessed as radioactivity at 0.5 uCi, iv after 2 mins; type: ADME, organism-based; conditions: in vivo; outline: as §1
[7] = test system: Liver; test: Biodistribution in ddY mouse liver assessed as radioactivity at 0.5 uCi, iv after 10 mins; type: ADME, organism-based; conditions: in vivo; outline: as §1
[8] = test system: Liver; test: Biodistribution in ddY mouse liver assessed as radioactivity at 0.5 uCi, iv after 30 mins; type: ADME, organism-based; conditions: in vivo, 0.5 h; outline: as §1
[9] = test system: Liver; test: Biodistribution in ddY mouse liver assessed as radioactivity at 0.5 uCi, iv after 60 mins; type: ADME, organism-based; conditions: in vivo, 1 h; outline: as §1
[10] = test system: Kidney; test: Biodistribution in ddY mouse kidney assessed as radioactivity at 0.5 uCi, iv after 2 mins; type: ADME, organism-based; conditions: in vivo; outline: as §1
[11] = test system: Kidney; test: Biodistribution in ddY mouse kidney assessed as radioactivity at 0.5 uCi, iv after 10 mins; type: ADME, organism-based; conditions: in vivo; outline: as §1
[12] = test system: Kidney; test: Biodistribution in ddY mouse kidney assessed as radioactivity at 0.5 uCi, iv after 30 mins; type: ADME, organism-based; conditions: in vivo, 0.5 h; outline: as §1
[13] = test system: Kidney; test: Biodistribution in ddY mouse kidney assessed as radioactivity at 0.5 uCi, iv after 60 mins; type: ADME, organism-based; conditions: in vivo, 1 h; outline: as §1
[14] = test system: Intestine; test: Biodistribution in ddY mouse intestine assessed as radioactivity at 0.5 uCi, iv after 2 mins; type: ADME, organism-based; conditions: in vivo; outline: as §1
[15] = test system: Intestine; test: Biodistribution in ddY mouse intestine assessed as radioactivity at 0.5 uCi, iv after10 mins; type: ADME, organism-based; conditions: in vivo, 10 min; outline: as §1
[16] = test system: Intestine; test: Biodistribution in ddY mouse intestine assessed as radioactivity at 0.5 uCi, iv after 30 mins; type: ADME, organism-based; conditions: in vivo, 0.5 h; outline: as §1
[17] = test system: Intestine; test: Biodistribution in ddY mouse intestine assessed as radioactivity at 0.5 uCi, iv after 60 mins; type: ADME, organism-based; conditions: in vivo, 1 h; outline: as §1
[18] = test system: Spleen; test: Biodistribution in ddY mouse spleen assessed as radioactivity at 0.5 uCi, iv after 2 mins; type: ADME, organism-based; conditions: in vivo; outline: as §1
[19] = test system: Spleen; test: Biodistribution in ddY mouse spleen assessed as radioactivity at 0.5 uCi, iv after 10 mins; type: ADME, organism-based; conditions: in vivo; outline: as §1
[20] = test system: Spleen; test: Biodistribution in ddY mouse spleen assessed as radioactivity at 0.5 uCi, iv after 30 mins; type: ADME, organism-based; conditions: in vivo, 0.5 h; outline: as §1
[21] = test system: Spleen; test: Biodistribution in ddY mouse spleen assessed as radioactivity at 0.5 uCi, iv after 60 mins; type: ADME, organism-based; conditions: in vivo, 1 h; outline: as §1
[22] = test system: Pancreas; test: Biodistribution in ddY mouse pancreas assessed as radioactivity at 0.5 uCi, iv after 2 mins; type: ADME, organism-based; conditions: in vivo; outline: as §1
[23] = test system: Pancreas; test: Biodistribution in ddY mouse pancreas assessed as radioactivity at 0.5 uCi, iv after 10 mins; type: ADME, organism-based; conditions: in vivo; outline: as §1
[24] = test system: Pancreas; test: Biodistribution in iv dosed ddY mouse pancreas assessed as radioactivity after 30 mins; type: ADME, organism-based; conditions: in vivo, 0.5 h; outline: as §1
[25] = test system: Pancreas; test: Biodistribution in ddY mouse pancreas assessed as radioactivity at 0.5 uCi, iv after 60 mins; type: ADME, organism-based; conditions: in vivo, 1 h; outline: as §1
[26] = test system: Heart; test: Biodistribution in ddY mouse heart assessed as radioactivity at 0.5 uCi, iv after 2 mins; type: ADME, organism-based; conditions: in vivo; outline: as §1
[27] = test system: Heart; test: Biodistribution in ddY mouse heart assessed as radioactivity at 0.5 uCi, iv after 10 mins; type: ADME, organism-based; conditions: in vivo; outline: as §1
[28] = test system: Heart; test: Biodistribution in ddY mouse heart assessed as radioactivity at 0.5 uCi, iv after 30 mins; type: ADME, organism-based; conditions: in vivo, 0.5 h; outline: as §1
[29] = test system: Heart; test: Biodistribution in ddY mouse heart assessed as radioactivity at 0.5 uCi, iv after 60 mins; type: ADME, organism-based; conditions: in vivo, 1 h; outline: as §1
[30] = test system: Stomach; test: Biodistribution in ddY mouse stomach assessed as radioactivity at 0.5 uCi, iv after 2 mins; type: ADME, organism-based; conditions: in vivo; outline: as §1
[31] = test system: Stomach; test: Biodistribution in ddY mouse stomach assessed as radioactivity at 0.5 uCi, iv after10 mins; type: ADME, organism-based; conditions: in vivo, 10 min; outline: as §1
[32] = test system: Stomach; test: Biodistribution in ddY mouse stomach assessed as radioactivity at 0.5 uCi, iv after 30 mins; type: ADME, organism-based; conditions: in vivo, 0.5 h; outline: as §1
[33] = test system: Stomach; test: Biodistribution in ddY mouse stomach assessed as radioactivity at 0.5 uCi, iv after 60 mins; type: ADME, organism-based; conditions: in vivo, 1 h; outline: as §1
[34] = test system: Brain; test: Biodistribution in ddY mouse brain assessed as radioactivity at 0.5 uCi, iv after 2 mins; type: ADME, organism-based; conditions: in vivo; outline: as §1
[35] = test system: Brain; test: Biodistribution in ddY mouse brain assessed as radioactivity at 0.5 uCi, iv after 10 mins; type: ADME, organism-based; conditions: in vivo; outline: as §1
[36] = test system: Brain; test: Biodistribution in ddY mouse brain assessed as radioactivity at 0.5 uCi, iv after 30 mins; type: ADME, organism-based; conditions: in vivo, 0.5 h; outline: as §1
[37] = test system: Brain; test: Biodistribution in ddY mouse brain assessed as radioactivity at 0.5 uCi, iv after 60 mins; type: ADME, organism-based; conditions: in vivo; outline: as §1
[38] = Binding affinity at amyloid peptide plaques; design: species or system Homo sapiens
Outline: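 Saturation binding to synthetic Aβ(1–40) aggregates (57 nM final), pre-aggregated at 0.5 mg/mL in pH 7.4 10 mM sodium phosphate/1 mM EDTA, 37 °C, 42 h with shaking. Radioiodinated ligand 1–125 nM final (made by mixing with cold compound), in 10% ethanol, 3 h at room temperature. Filtered on GF/B, bound 125I gamma-counted. Nonspecific binding defined with 1 µM cold ligand. Kd by Scatchard analysis.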

SMILES	logD [1]	Drug uptake [2] [% ID/g]	Drug uptake [3] [% ID/g]	Drug uptake [4] [% ID/g]	Drug uptake [6] [% ID/g]	Drug uptake [7] [% ID/g]	Drug uptake [8] [% ID/g]	Drug uptake [10] [% ID/g]	Drug uptake [11] [% ID/g]	Drug uptake [12] [% ID/g]	Drug uptake [14] [% ID/g]	Drug uptake [15] [% ID/g]	Drug uptake [16] [% ID/g]	Drug uptake [18] [% ID/g]	Drug uptake [19] [% ID/g]	Drug uptake [20] [% ID/g]	Drug uptake [22] [% ID/g]	Drug uptake [23] [% ID/g]	Drug uptake [24] [% ID/g]	Drug uptake [34]	other results
CNc1ccc(/C=C/c2cc(=O)c3cc([125I])ccc3o2)cc1	2.15	3.21	2.44	2.19	14.55	14.41	11.13	10.41	7.05	5.48	2.59	8.55	16.72	3.88	4.42	2.66	4.92	3.56	2.25	2.84 % ID/g	Drug uptake [5]: 1.79 % ID/g; Drug uptake [9]: 7.82 % ID/g; Drug uptake [13]: 3.52 % ID/g; Drug uptake [17]: 19.16 % ID/g; Drug uptake [21]: 1.51 % ID/g; Drug uptake [25]: 1.32 % ID/g; Drug uptake [26]: 6.92 % ID/g; Drug uptake [27]: 3.31 % ID/g; Drug uptake [28]: 2.09 % ID/g; Drug uptake [29]: 1.47 % ID/g; Drug uptake [30]: 1 %ID; Drug uptake [31]: 1.89 %ID; Drug uptake [32]: 2.01 %ID; Drug uptake [33]: 1.9 %ID; Drug uptake [35]: 2.96 % ID/g; Drug uptake [36]: 1.86 % ID/g; Drug uptake ([37]; 1 h): 0.99 % ID/g; Kd [38]: 17.5 nM
CN(C)c1ccc(-c2cn3cc([125I])ccc3n2)cc1																				2.88%	Drug uptake ([37]; 30 min, in the assay text read “after 30 mins” for “after 60 mins”): 0.26 % ID/g; Ki [38]: […]
CN(C)c1ccc(/C=C/c2cc(=O)c3cc([125I])ccc3o2)cc1	2.65	2.62	1.44	1.13	11.17	10.15	7.72	6.7	4.51	3.69	1.45	4.95	12.68	2.43	2.01	1.38	3.02	2.73	1.34	1.14 % ID/g	Drug uptake [26]: 6.25 % ID/g; Drug uptake [27]: 1.75 % ID/g; Drug uptake [28]: 1.27 % ID/g; Drug uptake [30]: 0.7 %ID; Drug uptake [31]: 1.14 %ID; Drug uptake [32]: 1.23 %ID; Drug uptake [35]: 1.76 % ID/g; Drug uptake [36]: 1.37 % ID/g; Kd [38]: 8.7 nM
Nc1ccc(/C=C/c2cc(=O)c3cc([125I])ccc3o2)cc1	1.65	2.34	2.44	2.56	13.23	14.49	10.27	11.94	6.99	4.91	2.84	5.51	11.71	4.23	3.64	2.92	6.58	5.18	3.07	4.88 % ID/g	Drug uptake [5]: 2.27 % ID/g; Drug uptake [9]: 8.16 % ID/g; Drug uptake [13]: 3.76 % ID/g; Drug uptake [17]: 16.08 % ID/g; Drug uptake [21]: 2.16 % ID/g; Drug uptake [25]: 1.11 % ID/g; Drug uptake [26]: 8.4 % ID/g; Drug uptake [27]: 3.78 % ID/g; Drug uptake [28]: 2.43 % ID/g; Drug uptake [29]: 1.64 % ID/g; Drug uptake [30]: 1.24 %ID; Drug uptake [31]: 1.81 %ID; Drug uptake [32]: 2.17 %ID; Drug uptake [33]: 3.29 %ID; Drug uptake [35]: 4.4 % ID/g; Drug uptake [36]: 2.78 % ID/g; Drug uptake ([37]; 1 h): 1.62 % ID/g; Kd [38]: 32 nM
